This is a sample that favours compounds with a hit; in the whole collection about 3.8% have one here.
FGF22 binding – shifts melting point of recombinant human FGF22; Q9HCT0; recombinant FGF22 thermal shift, SYPRO orange fluorescence; percent of sucrose octasulfate shift, DMSO zero; activity (Tm shift, normalised), % at 9.99 µM; actives 1.5% (n = 340,000);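 active means mean Tm shift, scaled 0 neutral to 100 positive control, at about 1.3% or above, every replicate too, limit read from the data; inconclusive means no clear call, values can overlap the other calls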
Target sequence (Q9HCT0 whole entry, looked up): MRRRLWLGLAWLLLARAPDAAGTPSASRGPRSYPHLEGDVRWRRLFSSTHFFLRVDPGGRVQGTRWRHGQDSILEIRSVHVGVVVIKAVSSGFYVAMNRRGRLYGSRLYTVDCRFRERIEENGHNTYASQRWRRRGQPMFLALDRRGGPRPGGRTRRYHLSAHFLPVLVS
XiGFP reactiv – X-chromosome reactivation activator; XiGFP mouse fibroblasts, % GFP-positive cells imaging, 3 d; cells co-treated with 5-aza-dC sensitizer; scaled so ellipticine positive control = 100%; activation, % at 7.58 µM; actives 0.055% (n = 360,000); AID 743238;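 active means mean normalized replicate activation at least 10% and every replicate at or above 10%; inconclusive means only one of the two criteria met; inactive means mean below 10% and not all replicates reach 10%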;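 further: 0% = median of on-plate neutral control wells and 100% = ellipticine 6 µM median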
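System: 68-5-11 XiGFP fibroblast line | Buffer or medium: DMEM containing 5-aza-dC | Compound: Single point | Times: Compounds 3 days, fix/stain 15 min at room temperature | Benchmarks: Positive control ellipticine, 6 µM final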
DENV2 CPE – inhibitors of DENV2 cytopathic effect | DENV2-infected cells, cytopathic effect rescue, plate reader | CPE inhibition, % at 9.99 µM | actives 1.7% (n = 350,000) | AID 651640; in the data active means CPE inhibition above about 20%, passing the limit was not always enough; inconclusive means no clear call, values can overlap the other calls; tested in BHK-21 cells;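 further: 0% = median of neutral control wells and 100% = median of positive control wells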
FN deposition inh – fibronectin deposition inhibition. AH1F fibroblasts, Alexa488-fibronectin deposition fluorescence, overnight. inhibition, % at 12.6 µM. actives 0.086% (n = 350,000). AID 743247;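 active means mean inhibition across replicates of 30% or more, regardless of how many single replicates reach that level; inconclusive means mean under 30% yet at least half of replicates reach 30%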;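 further: positive control wells lacked labelled fibronectin entirely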
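Test system: AH1F fibroblast monolayer depositing Alexa488-labelled fibronectin into matrix. Input: 10000 cells per well. Technique: fluorescence, ex 485 nm, em 525 nm. Buffer or medium: DMEM plus 2% serum, read in PBS. Timing: 1 h cell adhesion before compound, then overnight fibronectin incubation. Compound: single dose, pinned. Read-out basis: inhibition from reduced deposited-fibronectin fluorescence.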
SIRT5 inh – inhibitors of human sirtuin-5 desuccinylase; Q9NXA8; Purified SirT5, succinyl-peptide AMC, trypsin-coupled fluorescence; inhibition, % at 15 µM; actives 1.1% (n = 330,000); AID 652115; in the data active means inhibition above about 15%; inconclusive means no clear call, values can overlap the other calls
Target sequence (Q9NXA8 whole entry, looked up): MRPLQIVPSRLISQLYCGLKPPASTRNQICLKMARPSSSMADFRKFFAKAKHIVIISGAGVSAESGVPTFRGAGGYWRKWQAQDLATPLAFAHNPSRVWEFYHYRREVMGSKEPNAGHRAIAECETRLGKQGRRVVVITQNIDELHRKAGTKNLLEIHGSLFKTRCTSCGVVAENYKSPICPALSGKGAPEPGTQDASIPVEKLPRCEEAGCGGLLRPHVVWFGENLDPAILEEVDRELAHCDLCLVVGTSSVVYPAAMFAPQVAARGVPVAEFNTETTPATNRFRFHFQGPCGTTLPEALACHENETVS
ARNT TACC3 PPI – disruptors of human ARNT/TACC3 interaction | actives 0.66% (n = 390,000) | AlphaScreen His-ARNT PAS-B/GST-TACC3 binding, luminescence; TACC3 fragment carries E629A point mutation | inhibition, % at 9.99 µM;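 active means mean inhibition of replicates at least 50% and at least half of replicates each reaching 50%; inconclusive means half or more replicates reach 50% but mean below 50%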;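 further: 0% = complete ARNT plus TACC3 wells and 100% = ARNT alone without TACC3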
An asterisk follows results filed as active; ? = inconclusive; · = not tested or not shown.

SMILES	FGF22 binding	XiGFP reactiv	DENV2 CPE	FN deposition inh	SIRT5 inh	ARNT TACC3 PPI
Cc1cccc(NC(=O)CNC(=O)COc2cc(F)ccc2[N+](=O)[O-])c1C	43*	0	-3	·	-2	-9
C[C@H](CO)N1C[C@H](C)[C@@H](CN(C)C(=O)Nc2ccccc2)Oc2ccc(NC(=O)Nc3ccccc3)cc2CC1=O	1	0	12	·	3	10
COCC(=O)N1CC2(C1)[C@@H](c1ccccc1)[C@@H](CO)N2C(=O)c1ccccc1	·	0	27*	·	-2	·
COc1ccc(S(=O)(=O)Nc2ccc3c(c2)C(=O)N([C@@H](C)CO)C[C@H](C)[C@H](CN(C)C(=O)CCCN(C)C)OCCCC[C@@H](C)O3)cc1	0	-1	20	·	·	·
CO[C@H](CN(C)C(=O)c1ccccc1F)[C@@H](C)CN([C@@H](C)CO)S(=O)(=O)c1ccc(F)cc1	0	0	-4	-12	-3	0
CCN(CC)C(=O)C1=C(C)N(Cc2ccccc2)C(=O)C(CC(=O)NC2CC2)C1 (stereo not given)	44*	0	14	-2	·	·
C[C@@H]1CN([C@H](C)CO)S(=O)(=O)c2ccc(-c3ccccc3F)cc2O[C@@H]1CN(C)Cc1cncnc1	·	0	-8	·	-5	-2
COc1cc(F)cc(-c2ccc3c(c2)c(-c2cccs2)c(-c2cc(OC)cc(OC)c2)n3C)c1	0	0	78*	0	·	-5
O=C(N/N=C\c1c(O)ccc2ccccc12)c1ccc(S(=O)(=O)N2CCCCC2)cc1	·	48*	·	·	·	1
CC[C@H]1C/C=C\C[C@@H](c2ccc(F)cc2)NC(=O)CCC(=O)N1	·	0	·	-14	·	·
O=S(=O)(/C=C/C=C/S(=O)(=O)c1ccccc1)c1ccccc1	1	4	-8	34*	-6	·
COc1ccc(S(=O)(=O)N(C)C[C@@H]2OCCCC[C@@H](C)Oc3ccc(NC(=O)Nc4ccc(C(F)(F)F)cc4)cc3C(=O)N([C@@H](C)CO)C[C@@H]2C)cc1	0	0	11	-12	28*	-18
CN(C)CCCN1c2ccc3ccccc3c2Sc2cccc(Cl)c21	0	0	-3	-17	1	6
C[C@H](CO)N1C[C@H](C)[C@@H](CN(C)Cc2ccc(C(=O)Nc3ccccc3N)cc2)OCc2cnnn2CCCC1=O	0	0	20	11	0	3
COc1ccccc1-c1cn(CC[C@H]2CC[C@H](NC(=O)C3CCCCC3)[C@@H](CO)O2)nn1	0	0	2	-7	2	-3
CCNC(=O)[C@H]1[C@H](CO)[C@H]2Cn3c(ccc(-c4ccccc4F)c3=O)[C@@H]1N2C(=O)CC	0	0	0	·	-14	-9
COc1ccc(S(=O)(=O)N(C)C[C@@H]2OCCCC[C@@H](C)Oc3ccc(NS(=O)(=O)c4ccc(C)cc4)cc3C(=O)N([C@H](C)CO)C[C@@H]2C)cc1	0	0	?	·	15*	-10
COc1ccc(S(=O)(=O)N(C)C[C@@H]2OCCCC[C@H](C)Oc3ccc(NS(=O)(=O)c4c(C)noc4C)cc3C(=O)N([C@H](C)CO)C[C@H]2C)cc1	0	0	96*	-4	5	-1
C/C=C/c1ccc2c(c1)O[C@@H](CN(C)C(=O)Nc1ccc(F)cc1)[C@H](C)CN([C@H](C)CO)S2(=O)=O	·	0	-1	·	3	1
CNC(=O)C[C@@H]1CC[C@H]2[C@@H](COc3ccc(NC(=O)c4cc(C)on4)cc3C(=O)N2C)O1	0	0	2	-7	·	-1
COc1ccc(S(=O)(=O)N(C)C[C@H]2OCc3ccccc3-c3ccccc3C(=O)N([C@H](C)CO)C[C@@H]2C)cc1	0	-1	4	4	0	11
Cc1noc(C)c1NC(=O)Nc1cccc2c1O[C@@H](CN(C)S(=O)(=O)c1cn(C)cn1)[C@@H](C)CN([C@@H](C)CO)C2=O	-1	2	27*	1	0	-2
CN1CCC2CC1c1cc(-c3ccc(C(F)(F)F)cc3)ccc12 (stereo not given)	0	0	21*	8	-5	-5
CC(C)(C)C(=O)Nc1ccccc1C(=O)NCCCn1ccnc1	0	0	-7	9	8	61*
COc1ccc2c3c(n(C)c2c1)[C@@H](CO)N(S(=O)(=O)c1cn(C)cn1)CC31CCN(C)CC1	·	0	·	3	·	·
SMILES	FGF22 binding	XiGFP reactiv	DENV2 CPE	FN deposition inh	SIRT5 inh	ARNT TACC3 PPI
CC=Cc1ccc2n(c1=O)C[C@@H]1[C@@H](CO)[C@H](C(=O)NCCc3ccccc3)[C@H]2N1C (mixture of isomers)	0	1	8	·	-8	-14
CC(C)C[C@H](NC(=O)c1nc[nH]c1C(=O)N1CCC(C)CC1)C(=O)OC(C)(C)C	0	0	82*	-6	·	1
C[C@H]1CCCCO[C@H](CN(C)C(=O)C2CCCCC2)[C@@H](C)CN([C@@H](C)CO)C(=O)c2cc(NC(=O)Nc3ccccc3)ccc2O1	-1	0	-4	9	1	-10
COC(=O)C1CCN(C(=O)Cc2ccccc2OC)CC1	43*	0	3	6	2	0
Cc1cc([N+](=O)[O-])nn1CC(=O)N/N=C/c1ccccc1O	0	0	6	13	6	68*
O=C(c1ccccc1)C1CC1c1ccccc1 (stereo not given)	0	0	9	-4	·	·
CCOC(=O)N1CCN(C(=O)CNC(=O)c2nn(-c3ccc(OC)cc3OC)c(=O)c3ccccc23)CC1	0	0	-1	-4	1	-16
CCOc1ccc(S(=O)(=O)NCCC(=O)OCC(=O)NC(=O)c2cccn2C)cc1	44*	0	0	0	·	-5
CNC(=O)C[C@@H]1CC[C@H]2[C@@H](COC[C@H](O)CN2C(=O)Nc2cccc(OC)c2)O1	0	0	58*	-17	0	1
O=c1ccc(-c2nc3ccccc3n2Cc2ccccc2Cl)c[nH]1	43*	0	7	-3	0	7
C[C@H](CO)N1C[C@H](C)[C@H](CN(C)C)Oc2c(NC(=O)Nc3cccc4ccccc34)cccc2C1=O	0	-1	34*	·	-7	·
CC(=O)N(C)C[C@H]1Oc2cc(-c3ccccc3)ccc2S(=O)(=O)N([C@@H](C)CO)C[C@@H]1C	0	-1	33*	-1	-5	-14
NS(=O)(=O)c1ccc(N=Nc2c[nH]c(=O)c(O)c2)cc1	-1	0	0	4	7	52*
CO[C@H]1CN(C)C(=O)c2ccc(NS(=O)(=O)c3ccc(C)cc3)cc2OC[C@H](C)N(C)C[C@@H]1C	0	0	10	-15	3	·

High-throughput results: PubChem, Broad Institute
